Assay results: PMC3638295 (International Journal of Medical Sciences, 2013)
No end group written: not given here.

Experiments:
DENV-2 = test: Plaque formation assay; type: cell-based, DENV-2 (strain New Guinea C); details: dose-response curve
Procedure, shortened: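 LLC-MK2 monkey kidney cells (passage <50; DMEM + 10% FBS, 37°C, 5% CO2) were seeded at 3×10^5 cells/well and exposed to a mixture of about 200 PFU DENV-2 New Guinea C (grown in C6/36 cells) and peptide. Plaques per well were counted and normalized to untreated controls as percent inhibition. Run in triplicate.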

LLC-MK2 cells = test: Cytotoxicity, MTS cell viability assay; type: cell-based, Rhesus Monkey; details: 1 to 500 µM peptide, 24, 48 and 72 hours, triplicate

Sequence	maximum inhibition activity against DENV-2 (DENV-2; at 500 µM, mean ± SD, triplicate)	IC50 (DENV-2; read-out: IC50 against DENV-2, LLC-MK2 cells) [µM]	Toxicity compared to untreated control (LLC-MK2 cells)
AGVKDGKLDF [DET4]	84.6% ± 5.6	35	–
IGVRPGKLDL [DET3]	–	–	highest toxic effect compared to other peptides
